According to ChEMBL document CHEMBL2331219, “Synthesis and anti-Candida activity of novel 2-hydrazino-1,3-thiazole derivatives” (Bioorg Med Chem Lett, 2013):
Converted amounts (≈) assume the structure as drawn.

Key:
[1] = system: Candida albicans; assay: Antifungal activity against azole-resistant Candida albicans clinical isolate 7.O.A assessed as growth inhibition after 24 to 48 hrs by CLSI microbroth dilution method; format: functional
In short: (§1)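 Microbroth dilution per CLSI M27-A3. Isolates subcultured for purity, incubated at 35 °C; five colonies >1 mm suspended in saline, adjusted to 0.5 × 10³ to 2.5 × 10³ in RPMI 1640 buffered to pH 7.0 with 0.165 M MOPS. Compounds diluted in RPMI to final […]. Read visually after 24 h and 48 h at 35 °C; MIC judged by turbidity against drug-free growth control.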

[2] = system: Nakaseomyces glabratus; assay: Antifungal activity against voriconazole-resistant Candida glabrata clinical isolate 730 assessed as growth inhibition after 24 to 48 hrs by CLSI microbroth dilution method; format: functional; in short: as §1
[3] = system: Nakaseomyces glabratus; assay: Antifungal activity against fluconazole-resistant Candida glabrata isolate 6258 assessed as growth inhibition after 24 to 48 hrs by CLSI microbroth dilution method; format: functional; in short: as §1
[4] = system: Nakaseomyces glabratus; assay: Antifungal activity against voriconazole-resistant Candida glabrata clinical isolate 724 assessed as growth inhibition after 24 to 48 hrs by CLSI microbroth dilution method; format: functional; in short: as §1
[5] = system: Candida albicans; assay: Antifungal activity against fluconazole-resistant Candida albicans clinical isolate 5.O.A assessed as growth inhibition after 24 to 48 hrs by CLSI microbroth dilution method; format: functional; in short: as §1
[6] = system: Candida albicans; assay: Antifungal activity against caspofungin-resistant Candida albicans assessed as growth inhibition after 24 to 48 hrs by CLSI microbroth dilution method
[7] = system: Candida parapsilosis; assay: Antifungal activity against anidulafungin-resistant Candida parapsilosis isolate 22019 assessed as growth inhibition after 24 to 48 hrs by CLSI microbroth dilution method; format: functional; details: Lodderomyces parapsilosis; in short: as §1
[8] = system: Candida parapsilosis; assay: Antifungal activity against anidulafungin-resistant Candida parapsilosis ANF8 assessed as growth inhibition after 24 to 48 hrs by CLSI microbroth dilution method; format: functional; details: Lodderomyces parapsilosis; in short: as §1
[9] = Aqueous solubility in PBS buffer at pH 7.0; format: physicochemical
[10] = Cytotoxicity against mouse NIH/3T3 cells assessed as cell viability at 62.5 ug/mL after 24 hrs by MTT assay relative to control; format: cell-based, NIH3T3; details: read-out: Activity
In short: (§2)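 NIH/3T3 fibroblasts kept in DMEM with 10% fetal calf serum, penicillin/streptomycin, 37 °C, 5% CO2. Cells seeded at 2 × 10⁴ cells/mL, grown 24 h, then given compound (DMSO stock diluted in medium, final DMSO <0.1%) for 24 h. MTT at 0.5 mg/mL final added for 4 h, formazan dissolved in DMSO, absorbance read at 540 nm. Triplicate wells, mean ± SD, assay run twice.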

[11] = Cytotoxicity against mouse NIH/3T3 cells assessed as cell viability at 1 ug/mL after 24 hrs by MTT assay relative to control; format: cell-based, NIH3T3; details: read-out: Activity; in short: as §2
[12] = Cytotoxicity against mouse NIH/3T3 cells assessed as cell viability at 31.3 ug/mL after 24 hrs by MTT assay relative to control; format: cell-based, NIH3T3; details: read-out: Activity; in short: as §2
[13] = Cytotoxicity against mouse NIH/3T3 cells assessed as cell viability at 0.5 ug/mL after 24 hrs by MTT assay relative to control; format: cell-based, NIH3T3; details: read-out: Activity; in short: as §2

SMILES | MIC [1] | MIC [2] | MIC [3] | MIC [4] | MIC [5] | MIC [6] | MIC [7] | MIC [8] | solubility [9] | viability at 24 h, 62.5 ug/mL [10] | viability at 24 h, 1 ug/mL [11] | viability at 24 h, 31.3 ug/mL [12] | viability at 24 h, 0.5 ug/mL [13]
COc1ccc(O)c(-c2csc(N/N=C/c3ccc4c(c3)OCO4)n2)c1 | > 16 µg/mL | > 16 µg/mL | > 16 µg/mL | > 16 µg/mL | > 16 µg/mL | > 16 µg/mL | > 16 µg/mL | > 16 µg/mL |  |  |  |  | 
C/C(=N\Nc1nc([C@H](C)N)cs1)c1ccc2c(c1)CCC2 | > 16 µg/mL | 8 µg/mL (≈ 26.6 µM) | 0.125 µg/mL (≈ 0.416 µM) | 8 µg/mL (≈ 26.6 µM) | > 16 µg/mL | 16 µg/mL (≈ 53.3 µM) | 8 µg/mL (≈ 26.6 µM) | 0.5 µg/mL (≈ 1.66 µM) | 700 µM (≈ 210 µg/mL) | 32.4% | 92.6% | 36.2% | 93.6%
C[C@@H](c1ncncc1F)[C@](O)(Cn1cncn1)c1ccc(F)cc1F [VORICONAZOLE] | > 16 µg/mL | 16 µg/mL (≈ 45.8 µM) | 2 µg/mL (≈ 5.73 µM) | 8 µg/mL (≈ 22.9 µM) | 0.25 µg/mL (≈ 0.716 µM) | 0.25 µg/mL (≈ 0.716 µM) | 0.25 µg/mL (≈ 0.716 µM) | 0.06 µg/mL (≈ 0.172 µM) |  |  |  |  | 
COc1ccc(O)c(-c2csc(N/N=C/c3cc[nH]c3)n2)c1 | > 16 µg/mL | 16 µg/mL (≈ 50.9 µM) | > 16 µg/mL | 8 µg/mL (≈ 25.4 µM) | 16 µg/mL (≈ 50.9 µM) | 16 µg/mL (≈ 50.9 µM) | 16 µg/mL (≈ 50.9 µM) | > 16 µg/mL |  |  |  |  | 
CCC(C)n1ncn(-c2ccc(N3CCN(c4ccc(OCC5COC(Cn6cncn6)(c6ccc(Cl)cc6Cl)O5)cc4)CC3)cc2)c1=O (centres undefined) [ITRACONAZOLE] | > 16 µg/mL | 1 µg/mL (≈ 1.42 µM) | 0.5 µg/mL (≈ 0.709 µM) | 2 µg/mL (≈ 2.83 µM) | 0.5 µg/mL (≈ 0.709 µM) | 0.03 µg/mL (≈ 0.0425 µM) | 0.5 µg/mL (≈ 0.709 µM) | 0.03 µg/mL (≈ 0.0425 µM) |  |  |  |  | 
C/C(=N\Nc1nc([C@H](C)NC(=O)OCc2ccccc2)cs1)c1ccc2c(c1)CCC2 | > 16 µg/mL | > 16 µg/mL | > 16 µg/mL | > 16 µg/mL | > 16 µg/mL | > 16 µg/mL | > 16 µg/mL | > 16 µg/mL |  |  |  |  | 
C/C(=N\Nc1nc([C@@H]2CCCN2)cs1)c1ccc2c(c1)CCC2 | > 16 µg/mL | 16 µg/mL (≈ 49 µM) | > 16 µg/mL | > 16 µg/mL | > 16 µg/mL | > 16 µg/mL | > 16 µg/mL | > 16 µg/mL | 900 µM (≈ 294 µg/mL) |  |  |  | 
OC(Cn1cncn1)(Cn1cncn1)c1ccc(F)cc1F [FLUCONAZOLE] | > 64 µg/mL | 64 µg/mL (≈ 209 µM) | 16 µg/mL (≈ 52.2 µM) | 64 µg/mL (≈ 209 µM) | 32 µg/mL (≈ 104 µM) | 0.125 µg/mL (≈ 0.408 µM) | 64 µg/mL (≈ 209 µM) | 1 µg/mL (≈ 3.27 µM) |  |  |  |  | 
COc1ccc(O)c(-c2csc(N/N=C/c3ccc4ccccc4c3)n2)c1 | 2 µg/mL (≈ 5.33 µM) | > 16 µg/mL | > 16 µg/mL | > 16 µg/mL | > 16 µg/mL | > 16 µg/mL | > 16 µg/mL | > 16 µg/mL |  | 52.7% | 69.2% | 45.3% | 83.7%
COc1ccc(O)c(-c2csc(N/N=C/c3c[nH]c4ccccc34)n2)c1 | 0.5 µg/mL (≈ 1.37 µM) | 0.5 µg/mL (≈ 1.37 µM) | > 16 µg/mL | > 16 µg/mL | 0.25 µg/mL (≈ 0.686 µM) | 2 µg/mL (≈ 5.49 µM) | > 16 µg/mL | 0.25 µg/mL (≈ 0.686 µM) |  | 50.2% | 80.6% | 70.6% | 91.9%
COc1ccc(O)c(-c2csc(NN=C3CCCCC3)n2)c1 | > 16 µg/mL | 8 µg/mL (≈ 25.2 µM) | 16 µg/mL (≈ 50.4 µM) | > 16 µg/mL | > 16 µg/mL | > 16 µg/mL | 16 µg/mL (≈ 50.4 µM) | > 16 µg/mL |  |  |  |  | 
COc1ccc(O)c(-c2csc(N/N=C/c3c(-c4ccccc4)nc4scc(C)n34)n2)c1 | > 16 µg/mL | 2 µg/mL (≈ 4.33 µM) | > 16 µg/mL | > 16 µg/mL | > 16 µg/mL | > 16 µg/mL | > 16 µg/mL | 4 µg/mL (≈ 8.67 µM) |  | 59.5% | 90% | 64.1% | 94.6%
C/C(=N\Nc1nc([C@@H](N)Cc2ccccc2)cs1)c1ccc2c(c1)CCC2 | > 16 µg/mL | > 16 µg/mL | > 16 µg/mL | > 16 µg/mL | > 16 µg/mL | > 16 µg/mL | > 16 µg/mL | > 16 µg/mL | 150 µM (≈ 56.5 µg/mL) |  |  |  | 
COc1ccc(O)c(-c2csc(N/N=C/c3ccco3)n2)c1 | > 16 µg/mL | > 16 µg/mL | > 16 µg/mL | > 16 µg/mL | > 16 µg/mL | > 16 µg/mL | > 16 µg/mL | > 16 µg/mL |  |  |  |  | 
C/C(=N\Nc1nc([C@H](Cc2ccccc2)NC(=O)OCc2ccccc2)cs1)c1ccc2c(c1)CCC2 | > 16 µg/mL | > 16 µg/mL | > 16 µg/mL | > 16 µg/mL | > 16 µg/mL | > 16 µg/mL | > 16 µg/mL | > 16 µg/mL |  |  |  |  | 
C/C(=N\Nc1nc([C@@H]2CCCN2C(=O)OCc2ccccc2)cs1)c1ccc2c(c1)CCC2 | > 16 µg/mL | > 16 µg/mL | > 16 µg/mL | > 16 µg/mL | > 16 µg/mL | > 16 µg/mL | > 16 µg/mL | > 16 µg/mL |  |  |  |  | 
COc1ccc(O)c(-c2csc(N/N=C(/C)C3CCc4ccccc43)n2)c1 (centres undefined) | > 16 µg/mL | 16 µg/mL (≈ 42.2 µM) | > 16 µg/mL | > 16 µg/mL | > 16 µg/mL | > 16 µg/mL | > 16 µg/mL | > 16 µg/mL | < 50 µM |  |  |  | 
COc1ccc(O)c(-c2csc(N/N=C/c3cnc4ccccn34)n2)c1 | > 16 µg/mL | > 16 µg/mL | > 16 µg/mL | > 16 µg/mL | > 16 µg/mL | > 16 µg/mL | > 16 µg/mL | > 16 µg/mL |  |  |  |  | 
C[C@@H]1[C@H](O)[C@@H](C)/C=C/C=C/C=C/C=C/C=C/C=C/C=C/[C@H](O[C@@H]2O[C@H](C)[C@@H](O)[C@H](N)[C@@H]2O)C[C@@H]2O[C@](O)(C[C@@H](O)C[C@@H](O)[C@H](O)CC[C@@H](O)C[C@@H](O)CC(=O)O[C@H]1C)C[C@H](O)[C@H]2C(=O)O [AMPHOTERICIN B] | 0.5 µg/mL (≈ 0.541 µM) | 1 µg/mL (≈ 1.08 µM) | 1 µg/mL (≈ 1.08 µM) | 0.5 µg/mL (≈ 0.541 µM) | 0.5 µg/mL (≈ 0.541 µM) | 0.5 µg/mL (≈ 0.541 µM) | 1 µg/mL (≈ 1.08 µM) | 0.5 µg/mL (≈ 0.541 µM) |  |  |  |  | 
C/C(=N\Nc1nc([C@H](Cc2c[nH]c3ccccc23)NC(=O)OCc2ccccc2)cs1)c1ccc2c(c1)CCC2 | > 16 µg/mL | 8 µg/mL (≈ 14.6 µM) | > 16 µg/mL | > 16 µg/mL | > 16 µg/mL | > 16 µg/mL | 8 µg/mL (≈ 14.6 µM) | > 16 µg/mL |  |  |  |  | 
CC[C@H](C)C[C@H](C)CCCCCCCCC(=O)N[C@H]1C[C@@H](O)[C@@H](NCCN)NC(=O)[C@@H]2[C@@H](O)CCN2C(=O)[C@H]([C@H](O)CCN)NC(=O)[C@H]([C@H](O)[C@@H](O)c2ccc(O)cc2)NC(=O)[C@@H]2C[C@@H](O)CN2C(=O)[C@H]([C@@H](C)O)NC1=O [CASPOFUNGIN] | 0.25 µg/mL (≈ 0.229 µM) | 2 µg/mL (≈ 1.83 µM) | 2 µg/mL (≈ 1.83 µM) | 0.5 µg/mL (≈ 0.457 µM) | 0.5 µg/mL (≈ 0.457 µM) | 0.5 µg/mL (≈ 0.457 µM) | 0.5 µg/mL (≈ 0.457 µM) | 8 µg/mL (≈ 7.32 µM) |  |  |  |  | 
COc1ccc(O)c(-c2csc(N/N=C/c3cnc[nH]3)n2)c1 | > 16 µg/mL | > 16 µg/mL | > 16 µg/mL | > 16 µg/mL | > 16 µg/mL | > 16 µg/mL | > 16 µg/mL | > 16 µg/mL |  |  |  |  | 
COc1ccc(O)c(-c2csc(N/N=C/c3cc4ccccc4o3)n2)c1 | > 16 µg/mL | > 16 µg/mL | > 16 µg/mL | > 16 µg/mL | > 16 µg/mL | > 16 µg/mL | > 16 µg/mL | > 16 µg/mL |  |  |  |  | 
